Holding throughout (type): functional, Mus musculus
What all share (details): route intraperitoneal

The subject of assay [1] is B16. Kind of assay: Difference in body weight in grams between test and control animals at a dose of 5 mg/kg intraperitoneally. The method in brief: (§1)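 B16 melanoma system: 10⁶ tumor cells inoculated ip on day 0. Drug given ip once daily for 9 days (Q01Dx09) starting day 1, dose as mg/kg body weight per injection. Read-out is the body-weight difference in grams, treated minus control animals. Early deaths, taken as toxicity, are scored on day 4.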

In assay [2] the test system is B16. In words: Percent of median lifetime of test animals divided by the median lifetime of control animals at a dose of 10 mg/kg intraperitoneally. Summed up: (§2)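 B16 melanoma inoculated ip (10⁶ cells) on day 0. Daily ip treatment for 9 days (Q01Dx09) begins day 1, dosed per injection in mg/kg. %T/C is the median lifespan of treated animals divided by that of tumored untreated controls, ×100. Cures are animals alive on the last test day. Toxic deaths are assessed on day 4.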

Assay [3] has as its system B16. Kind of assay: Difference in body weight in grams between test and control animals at a dose of 2.5 mg/kg intraperitoneally. The method in brief:
as §1

Assay [4] deals with B16. Kind of assay: Difference in body weight in grams between test and control animals at a dose of 40 mg/kg intraperitoneally. The method in brief: as §1
Assay [5] relates to B16. In words: Antitumor activity in B16 Melanoma system animals is indicated by survivors on day 4 at a dose of 40 mg/kg intraperitoneally. The method in brief: (§3)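 B16 melanoma, 10^6 cells inoculated ip on day 0. Ip treatment started day 1, schedule Q01Dx09 (one dose daily for 9 days). The score is live animals on day 4 over total animals; early deaths are taken as drug toxicity.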

Assay [6] has as its system B16. In words: Antitumor activity in B16 Melanoma system animals is indicated by survivors on day 4 at a dose of 5 mg/kg intraperitoneally. Summed up:
as §3

In assay [7] the test system is B16. Kind of assay: Antitumor activity in B16 Melanoma system animals is indicated by survivors on day 4 at a dose of 2.5 mg/kg intraperitoneally. Also on record: reference not given here. Summed up:
as §3

For assay [8], the system named is B16. In words: Difference in body weight in grams between test and control animals at a dose of 20 mg/kg intraperitoneally. Summed up: as §1
In assay [9] the test system is B16. Kind of assay: Percent of median lifetime of test animals divided by the median lifetime of control animals at a dose of 20 mg/kg intraperitoneally. The method in brief: as §2
Assay [10] relates to B16. In words: Percent of median lifetime of test animals divided by the median lifetime of control animals at a dose of 5 mg/kg intraperitoneally. Summed up:
as §2

Assay [11] relates to B16. Kind of assay: Antitumor activity in B16 Melanoma system animals is indicated by survivors on day 4 at a dose of 20 mg/kg intraperitoneally. Also on record: reference not given here. Summed up:
as §3

In assay [12] the test system is B16. Kind of assay: Antitumor activity in B16 Melanoma system animals is indicated by survivors on day 4 at a dose of 10 mg/kg intraperitoneally. Also on record: reference not given here. The method in brief:
as §3

Assay [13] has as its system B16. Kind of assay: Percent of median lifetime of test animals divided by the median lifetime of control animals at a dose of 2.5 mg/kg intraperitoneally. The method in brief:
as §2

For assay [14], the system named is B16. Kind of assay: Percent of median lifetime of test animals divided by the median lifetime of control animals at a dose of 40 mg/kg intraperitoneally. Summed up:
as §2

Assay [15] deals with B16. Kind of assay: Difference in body weight in grams between test and control animals at a dose of 10 mg/kg intraperitoneally. Summed up:
as §1

Assay [16] concerns B16. In words: Percent of median lifetime of test animals divided by the median lifetime of control animals at a dose of 5.5 mg/kg intraperitoneally. The method in brief:
as §2

Assay [17] has as its system B16. Kind of assay: Percent of median lifetime of test animals divided by the median lifetime of control animals at a dose of 2.75 mg/kg intraperitoneally. Summed up: as §2
In assay [18] the test system is B16. In words: Antitumor activity in B16 Melanoma system animals is indicated by survivors on day 4 at a dose of 5.5 mg/kg intraperitoneally. The method in brief:
as §3

Assay [19] deals with B16. In words: Antitumor activity in B16 Melanoma system animals is indicated by survivors on day 4 at a dose of 11 mg/kg intraperitoneally. Summed up:
as §3

Assay [20] has as its system B16. In words: Percent of median lifetime of test animals divided by the median lifetime of control animals at a dose of 44 mg/kg intraperitoneally. Summed up:
as §2

Assay [21] deals with B16. In words: Antitumor activity in B16 Melanoma system animals is indicated by survivors on day 4 at a dose of 2.75 mg/kg intraperitoneally. Summed up:
as §3

Assay [22] deals with B16. In words: Percent of median lifetime of test animals divided by the median lifetime of control animals at a dose of 11 mg/kg intraperitoneally. Summed up:
as §2

Assay [23] concerns B16. Kind of assay: Antitumor activity in B16 Melanoma system animals is indicated by survivors on day 4 at a dose of 22 mg/kg intraperitoneally. Summed up:
as §3

Assay [24] has as its system B16. In words: Difference in body weight in grams between test and control animals at a dose of 22 mg/kg intraperitoneally. The method in brief: as §1
Assay [25] concerns B16. Kind of assay: Antitumor activity in B16 Melanoma system animals is indicated by survivors on day 4 at a dose of 44 mg/kg intraperitoneally. Summed up: as §3
Assay [26] relates to B16. Kind of assay: Difference in body weight in grams between test and control animals at a dose of 44 mg/kg intraperitoneally. The method in brief:
as §1

Assay [27] has as its system B16. Kind of assay: Percent of median lifetime of test animals divided by the median lifetime of control animals at a dose of 22 mg/kg intraperitoneally. Summed up:
as §2

Assay [28] relates to B16. Kind of assay: Percent of median lifetime of test animals divided by the median lifetime of control animals at a dose of 1.25 mg/kg intraperitoneally. The method in brief: as §2
Assay [29] deals with B16. In words: Antitumor activity in B16 Melanoma system animals is indicated by survivors on day 4 at a dose of 1.25 mg/kg intraperitoneally. Summed up: as §3
Assay [30] deals with B16. In words: Difference in body weight in grams between test and control animals at a dose of 1.25 mg/kg intraperitoneally. The method in brief: as §1
For assay [31], the system named is B16. Kind of assay: Difference in body weight in grams between test and control animals at a dose of 2.75 mg/kg intraperitoneally. Summed up:
as §1

Assay [32] deals with B16. Kind of assay: Difference in body weight in grams between test and control animals at a dose of 11 mg/kg intraperitoneally. Summed up: as §1
The subject of assay [33] is B16. Kind of assay: Difference in body weight in grams between test and control animals at a dose of 5.5 mg/kg intraperitoneally. Summed up: as §1

In general, T/C refers to the result in the treated group divided by that in the control group, in per cent.

`CC(=O)OC1C(=O)[C@@]2(C)[C@H]([C@H](OC(=O)c3ccccc3)[C@]3(O)CC(OC(=O)C(OC(=O)CCC(=O)O)C(NC(=O)c4ccccc4)c4ccccc4)C(C)=C1C3(C)C)[C@]1(OC(C)=O)CO[C@@H]1C[C@@H]2O` (stereo not given in full): the Weight difference in the assay on B16 [1] is recorded as 0.4 g; with B16 [3] it was 0 g; in the assay with B16 [4], 0 g; in the assay with B16 [8], 0 g; in the assay with B16 [15], 0.4 g. For the same molecule, the T/C in the assay on B16 [2] came to 159%; with B16 [9] it was 154%; with B16 [10], 154%; in the assay on B16 [13], 119%; in the assay with B16 [14], 185%. For the same molecule, the Activity in the assay on B16 [5], with B16 [7], in the assay with B16 [11] and with B16 [12] was 10 each time. Moreover, in the assay on B16 [6], the “Survivors on day 4” value is given as 10.
Consider `CC(=O)OC1C(=O)[C@]2(C)[C@@H](OC(=O)CCC(=O)[O-])C[C@H]3OC[C@@]3(OC(C)=O)[C@H]2[C@H](OC(=O)c2ccccc2)[C@]2(O)CC(OC(=O)C(OC(=O)CCC(=O)[O-])C(NC(=O)c3ccccc3)c3ccccc3)C(C)=C1C2(C)C.[Na+].[Na+]` (stereo not given in full), for which the T/C with B16 [16] stood at 114%; in the assay on B16 [17], 120%; in the assay on B16 [20], 166%; in the assay on B16 [22], 149%; in the assay on B16 [27] it was 109%. In addition, the Activity in the assay on B16 [18], with B16 [19], in the assay with B16 [21], in the assay with B16 [23] and in the assay with B16 [25] was 10 in each case. Moreover, the Weight difference in the assay with B16 [24] and in the assay with B16 [26] was 0 g each time.
As to `CC(=O)OC1C(=O)[C@@]2(C)[C@H]([C@H](OC(=O)c3ccccc3)[C@]3(O)CC(OC(=O)C(OC(=O)CCC(=O)[O-])C(NC(=O)c4ccccc4)c4ccccc4)C(C)=C1C3(C)C)[C@]1(OC(C)=O)CO[C@@H]1C[C@@H]2O.[Na+]` (stereo not given in full), the Weight difference in the assay with B16 [1] is 0 g; in the assay on B16 [3], 0.4 g; in the assay with B16 [4] it was 0.6 g; in the assay with B16 [30] it was 0.1 g; with B16 [8], -0.2 g; with B16 [15], 0.6 g. The T/C with B16 [2] turned out to be 183%; in the assay on B16 [28], 111%; with B16 [9], 201%; in the assay on B16 [10], 166%; in the assay on B16 [13] it was 159%; in the assay on B16 [14], 218%. Further, the Activity in the assay on B16 [29], with B16 [5], in the assay with B16 [7], with B16 [11] and in the assay with B16 [12] was 10 in each case. Besides, the “Survivors on day 4” value in the assay with B16 [6] was determined as 10.
With `CC(=O)OC1C(=O)[C@]2(C)[C@@H](OC(=O)CCC(=O)O)C[C@H]3OC[C@@]3(OC(C)=O)[C@H]2[C@H](OC(=O)c2ccccc2)[C@]2(O)CC(OC(=O)C(OC(=O)CCC(=O)O)C(NC(=O)c3ccccc3)c3ccccc3)C(C)=C1C2(C)C` (stereo not given in full), the Weight difference is -0.3 g in the assay on B16 [31]; 0.3 g in the assay on B16 [24]; 0.1 g with B16 [32]; -0.3 g with B16 [33]; 0 g in the assay on B16 [26]. Also, the T/C in the assay on B16 [16] is listed as 113%; with B16 [17], 109%; in the assay with B16 [20], 114%; in the assay on B16 [22] it was 124%; in the assay with B16 [27], 105%. The Activity in the assay on B16 [18], in the assay on B16 [19], with B16 [21], with B16 [23] and with B16 [25] was 10 throughout.

Source of the values: ChEMBL document CHEMBL1124441, “Synthesis of congeners and prodrugs. 3. Water-soluble prodrugs of taxol with potent antitumor activity” (1989).
